Assays:
[1] = folding enthalpy; higher = less favourable; fluorescence melt of hairpins on a sequencing array, two-state fit; conditions: sodium 0.088 M
Summary of the method: (§1)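 On a sequenced MiSeq flow cell, library hairpins with annealed Cy3 and quencher oligos were imaged for Cy3 fluorescence in 2.5 °C steps up to 60 °C, in 50 mM Na-HEPES pH 8.0, 25 mM NaCl. Normalisation used pre-quench Cy3 and control constructs. Bootstrapped two-state fits gave melting temperature and folding enthalpy, combined by inverse variance across four replicates and with fitted temperatures raised by 9.35 °C to match UV melts.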

[2] = melting temperature; fluorescence melt of hairpins on a sequencing array, two-state fit, raised by 9.35 °C to match UV melts; conditions: sodium 0.088 M
Summary of the method: as §1

Row | Sequence | folding enthalpy [1] [kcal/mol] | Tm [2] [°C]
1 | GATCCTGCCAGGATC ((((((...)))))) | -34.7 | 56.6
2 | GCTCCGCGAAAGCCCAGC (((..((....))..))) | -5.26 | 23.2
3 | GTTCTAGGAAACTAGAGC (.(((((....))))).) | -24.7 | 35.6
4 | GGAGTAGGAAACTGCTTC (.((.((....)).)).) | -32.7 | 41.4
5 | GTCCGCGAAAGCGTAGAC ((((((....)))..))) | -16.7 | 43
6 | GTGAACCGAAAGGTACAC (((.(((....))).))) | -35.7 | 54.3
7 | GGGATCGAAAGATTCCCC ((((((....)))..))) | -18.8 | 49.3
8 | GCCGGCGAAAGCCAGGGC ((((((....)))..))) | -18.7 | 63.1
9 | GCCGTGGCGAAAGCCGGC (((..(((....)))))) | -21.4 | 62.8
10 | GGAACTGGAAACGGTTTC (.(((.(....).))).) | -17.9 | 30.4
11 | GTATCAGCGAAAGCTTAC (((..(((....)))))) | -8.4 | 26.3
12 | GCGTTTGGACGC ((((....)))) | -19.2 | 54.2
13 | GATAGCGGAAACGCTGTC ((.((((....)))).)) | -25 | 52.2
14 | GATCTGCAAACAGATC ((((((....)))))) | -35.9 | 48.5
15 | GACTCTGGAAACAGAGTC (((((((....))))))) | -34.3 | 63.9
16 | GGTGTTGGAAACGATACC (((.(.(....).).))) | -14.2 | 33.2
17 | GCTTGCGAAAGCATAAGC ((((((....)))..))) | -19.4 | 47.9
18 | GAACGAGCGAAAGCTTTC (((..(((....)))))) | -8.11 | 23.9
19 | GCTCACGAAAGTGGAGC ((((((....))).))) | -27.5 | 59
20 | GATCCCAGGTGGGATC ((((((....)))))) | -37 | 60.1
21 | GGCAAAGCGAAAGCTGCC (((..(((....)))))) | -31.3 | 58.5
22 | GCACGCGAAAGCGAATGC ((((((....)))..))) | -18.6 | 49.2
23 | GATACACGAAAGTGCATC (((.(((....))).))) | -23.7 | 44.2

Row | Sequence | folding enthalpy [1] [kcal/mol] | Tm [2] [°C]
24 | GATCTGCATACAGATC ((((((....)))))) | -43.2 | 52.1
25 | GTCAGAACGAAAGTTGAC (((..(((....)))))) | -21.5 | 36.9
26 | GAACCCGAAAGGGCCTTC ((((((....)))..))) | -14.2 | 34.6
27 | GAGACCCCGAAAGGGCTC (((..(((....)))))) | -22.6 | 47.2
28 | GCGATCGAAAGATTGCGC ((((((....)))..))) | -39.6 | 57.2
29 | GTTACCGAAAGGTAAAAC ((((((....)))..))) | -13.2 | 34.7
30 | GGAAAGACGAAAGTCTCC (((..(((....)))))) | -14.5 | 36.4
31 | GGCTACCGAAAGGTTGCC (((.(((....))).))) | -35.5 | 63
32 | GCTAAGCGAAAGCATTGC ((.(.((....)).).)) | -19.9 | 36.2
33 | GCTTAGCGAAAGCTAGC (((.(((....)))))) | -19.2 | 53.8
34 | CAGGGGAAACCCTG (((((....))))) | -23.2 | 52.5
35 | GATCCCTAATGGGATC ((((((....)))))) | -38.3 | 57.6
36 | GCGAGAGCGAAAGCTCGC (((..(((....)))))) | -9.94 | 65.6
37 | GATCTGTGACCAGATC ((((((....)))))) | -36.5 | 47.8
38 | GCATCGCGAAAGCGGAGC ((..(((....)))..)) | -16.5 | 54.2
39 | GAGTCCGAAAGGAACCTC ((((((....)))..))) | -16.5 | 33
40 | GGATACGAAAGTACTTCC ((((((....)))..))) | -17.1 | 34.8
41 | GGTCGCACGAAAGTGACC (((..(((....)))))) | -18.1 | 49.6
42 | GTCTGGGAAACCAGAC ((((((....)))))) | -38.3 | 58.3
43 | GGAACCGAAAGGTCGTCC ((((((....)))..))) | -10.8 | 31.4
44 | GATATGCGAAAGCAGATC (((.(((....))).))) | -30.3 | 53.3
45 | GCGACATCGAAAGATCGC (((..(((....)))))) | -26.7 | 45.9
46 | GCGACGCGAAAGCACCGC (((..((....))..))) | -19.7 | 55.8

From the array DNA melting data of Ke et al. (doi:10.1101/2024.01.08.574731)
